Reference: ChEMBL document CHEMBL2177098, “Synthesis and evaluation of novel ¹⁸F labeled 2-pyridinylbenzoxazole and 2-pyridinylbenzothiazole derivatives as ligands for positron emission tomography (PET) imaging of β-amyloid plaques” (J Med Chem, 2012)

What was measured:
Blood [1] = assay: Drug uptake in ICR mouse blood at 370 kBq/100 ul, iv at 60 mins by gamma-counting analysis; format: ADME, organism-based; settings: in vivo, 1 h
Outline: (§1)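 Male ICR mice (5 weeks, about 20 g) got 18F tracer in saline (370 KBq per 100 μL) via tail vein; n = 5 per time point, killed at 2, 10, 30, 60 min. Organs weighed and γ-counted; percent dose per gram wet tissue from comparison with diluted injectate aliquots.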

Kidney [2] = assay: Drug uptake in ICR mouse kidney at 370 kBq/100 ul, iv at 2 mins by gamma-counting analysis; format: ADME, organism-based; settings: in vivo; outline: as §1
Spleen [3] = assay: Drug uptake in ICR mouse spleen at 370 kBq/100 ul, iv at 60 mins by gamma-counting analysis; format: ADME, organism-based; settings: in vivo, 1 h; outline: as §1
Brain [4] = assay: Drug uptake in healthy human brain at 370 KBq/100 ul after 1 hr by autoradiographic analysis; format: ADME, tissue-based; settings: in vitro
Brain [5] = assay: Drug uptake in ICR mouse brain at 370 kBq/100 ul, iv at 30 mins by gamma-counting analysis; format: ADME, organism-based; settings: in vivo, 0.5 h; outline: as §1
Blood [6] = assay: Drug uptake in ICR mouse blood at 370 kBq/100 ul, iv at 2 mins by gamma-counting analysis; format: ADME, organism-based; settings: in vivo; outline: as §1
Brain [7] = assay: Ratio of drug uptake in brain at 2 mins to drug uptake in brain at 60 mins in ICR mouse at 370 KBq/100 ul, iv; format: ADME, organism-based; settings: in vivo
Outline: (§2)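 Normal male ICR mice (5 weeks, about 20 g) received the ¹⁸F tracer in saline (370 KBq per 100 μL) by tail-vein injection. Groups of n = 5 were killed at 2, 10, 30 and 60 min. Organs were removed, weighed and γ-counted against diluted aliquots of the injectate, giving % dose per gram. Stomach and intestine were expressed per organ. The brain ratio is 2 min/60 min uptake. Values are mean ± SD.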

Blood [8] = assay: Drug uptake in ICR mouse blood at 370 kBq/100 ul, iv at 10 mins by gamma-counting analysis; format: ADME, organism-based; settings: in vivo; outline: as §1
Brain [9] = assay: Drug uptake in ICR mouse brain at 370 kBq/100 ul, iv at 60 mins by gamma-counting analysis; format: ADME, organism-based; settings: in vivo, 1 h; outline: as §1
Heart [10] = assay: Drug uptake in ICR mouse heart at 370 kBq/100 ul, iv at 30 mins by gamma-counting analysis; format: ADME, organism-based; settings: in vivo, 0.5 h; outline: as §1
Liver [11] = assay: Drug uptake in ICR mouse liver at 370 kBq/100 ul, iv at 60 mins by gamma-counting analysis; format: ADME, organism-based; settings: in vivo, 1 h; outline: as §1
[12] = Displacement of [125I]-IMPY from amyloid beta (1 to 42) fibrils after 2 hrs by gamma-counting analysis
Outline: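 Competition binding with aggregated Aβ1-42 fibrils and [125I]IMPY (60000−100000 cpm/100 μL) in 0.05% BSA (1 mL total); inhibitors 10⁻⁴−10^−8.5 M in ethanol. Incubated 37 °C for 2 h, then GF/B vacuum filtration with PBS (0.02 M, pH 7.4) washes and γ counting. Three repeats; IC50 converted to Ki by Cheng−Prusoff.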

[13] = Chemical stability of the compound in saline solution after 6 hrs; format: physicochemical; settings: buffer
Outline: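 Tracer kept in saline solution at room temperature, and stability followed during storage for up to 6 h.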

Heart [14] = assay: Drug uptake in ICR mouse heart at 370 kBq/100 ul, iv at 10 mins by gamma-counting analysis; format: ADME, organism-based; settings: in vivo; outline: as §1
Liver [15] = assay: Drug uptake in ICR mouse liver at 370 kBq/100 ul, iv at 10 mins by gamma-counting analysis; format: ADME, organism-based; settings: in vivo; outline: as §1
Brain [16] = assay: Drug uptake in ICR mouse brain at 370 kBq/100 ul, iv at 10 mins by gamma-counting analysis; format: ADME, organism-based; settings: in vivo; outline: as §1
[17] = n-Octanol-PBS buffer partition coefficient, log D of the compound at 1.5 MBq after 3 mins at pH 7.4; format: physicochemical
Outline: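 The tracer was partitioned between n-octanol and PBS by vortexing for 3 min at room temperature, then centrifuged for 5 min at 3000 rpm. Samples of the octanol (50 μL) and aqueous (500 μL) layers were counted. log D is the log of the octanol/PBS counts-per-gram ratio. The octanol layer was repartitioned until values were consistent. Measured in triplicate and repeated three times.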

Heart [18] = assay: Drug uptake in ICR mouse heart at 370 kBq/100 ul, iv at 2 mins by gamma-counting analysis; format: ADME, organism-based; settings: in vivo; outline: as §1
Blood [19] = assay: Drug uptake in ICR mouse blood at 370 kBq/100 ul, iv at 30 mins by gamma-counting analysis; format: ADME, organism-based; settings: in vivo, 0.5 h; outline: as §1
Spleen [20] = assay: Drug uptake in ICR mouse spleen at 370 kBq/100 ul, iv at 2 mins by gamma-counting analysis; format: ADME, organism-based; settings: in vivo; outline: as §1
Intestine [21] = assay: Drug uptake in ICR mouse intestine assessed per organ at 370 kBq/100 ul, iv at 10 mins by gamma-counting analysis; format: ADME, organism-based; settings: in vivo
Outline: (§3)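 Male ICR mice (5 weeks, about 20 g) got 18F tracer in saline (370 KBq per 100 μL) via tail vein; n = 5 per time point, killed at 2, 10, 30, 60 min. Organs removed and γ-counted against diluted injectate; expressed as % injected dose per organ.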

Bone = assay: Drug uptake in ICR mouse bone at 370 kBq/100 ul, iv at 60 mins by gamma-counting analysis; format: ADME, organism-based, Bone element; settings: in vivo, 1 h; outline: as §1
Spleen [22] = assay: Drug uptake in ICR mouse spleen at 370 kBq/100 ul, iv at 10 mins by gamma-counting analysis; format: ADME, organism-based; settings: in vivo; outline: as §1
Stomach [23] = assay: Drug uptake in ICR mouse stomach assessed per organ at 370 kBq/100 ul, iv at 60 mins by gamma-counting analysis; format: ADME, organism-based; settings: in vivo, 1 h; outline: as §2
Intestine [24] = assay: Drug uptake in ICR mouse intestine assessed per organ at 370 kBq/100 ul, iv at 30 mins by gamma-counting analysis; format: ADME, organism-based; settings: in vivo, 0.5 h; outline: as §3
Spleen [25] = assay: Drug uptake in ICR mouse spleen at 370 kBq/100 ul, iv at 30 mins by gamma-counting analysis; format: ADME, organism-based; settings: in vivo, 0.5 h; outline: as §1
Stomach [26] = assay: Drug uptake in ICR mouse stomach assessed per organ at 370 kBq/100 ul, iv at 2 mins by gamma-counting analysis; format: ADME, organism-based; settings: in vivo; outline: as §3
Kidney [27] = assay: Drug uptake in ICR mouse kidney at 370 kBq/100 ul, iv at 30 mins by gamma-counting analysis; format: ADME, organism-based; settings: in vivo, 0.5 h; outline: as §1
Intestine [28] = assay: Drug uptake in ICR mouse intestine assessed per organ at 370 kBq/100 ul, iv at 2 mins by gamma-counting analysis; format: ADME, organism-based; settings: in vivo; outline: as §3
Kidney [29] = assay: Drug uptake in ICR mouse kidney at 370 kBq/100 ul, iv at 10 mins by gamma-counting analysis; format: ADME, organism-based; settings: in vivo; outline: as §1
Stomach [30] = assay: Drug uptake in ICR mouse stomach assessed per organ at 370 kBq/100 ul, iv at 30 mins by gamma-counting analysis; format: ADME, organism-based; settings: in vivo, 0.5 h; outline: as §3
Intestine [31] = assay: Drug uptake in ICR mouse intestine assessed per organ at 370 kBq/100 ul, iv at 60 mins by gamma-counting analysis; format: ADME, organism-based; settings: in vivo, 1 h; outline: as §3
Brain [32] = assay: Drug uptake in ICR mouse brain at 370 kBq/100 ul, iv at 2 mins by gamma-counting analysis; format: ADME, organism-based; settings: in vivo; outline: as §1
Lung = assay: Drug uptake in ICR mouse lung at 370 kBq/100 ul, iv at 2 mins by gamma-counting analysis; format: ADME, organism-based; settings: in vivo; outline: as §1
Kidney [33] = assay: Drug uptake in ICR mouse kidney at 370 kBq/100 ul, iv at 60 mins by gamma-counting analysis; format: ADME, organism-based; settings: in vivo, 1 h; outline: as §1
Stomach [34] = assay: Drug uptake in ICR mouse stomach assessed per organ at 370 kBq/100 ul, iv at 10 mins by gamma-counting analysis; format: ADME, organism-based; settings: in vivo; outline: as §3

CNc1ccc(-c2nc3cc(OCC[18F])ccc3o2)cn1
Drug uptake (Blood [1]): 3.2 % ID/g | Drug uptake (Kidney [2]): 7.45 % ID/g | Drug uptake (Spleen [3]): 1.64 % ID/g | Drug uptake (Brain [4]): Not Active | Drug uptake (Brain [5]): 1.69 % ID/g | Drug uptake (Blood [6]): 3.36 % ID/g | Ratio (Brain [7]): 4.66 | Drug uptake (Blood [8]): 2.55 % ID/g | Drug uptake (Brain [9]): 1.55 % ID/g | Drug uptake (Heart [10]): 1.84 % ID/g | Drug uptake (Liver [11]): 2.64 % ID/g | Ki [12]: 8 nM | Stability [13]: Stable | Drug uptake (Heart [14]): 2.34 % ID/g | Drug uptake (Liver [15]): 8.5 % ID/g | Drug uptake (Brain [16]): 2.24 % ID/g | logD at 0.05 h [17]: 3.52 | Drug uptake (Heart [18]): 4.66 % ID/g | Drug uptake (Blood [19]): 2.55 % ID/g | Drug uptake (Spleen [20]): 3.32 % ID/g | Drug uptake (Intestine [21]): 19.61 %ID | Drug uptake (Bone): 2.37 % ID/g | Drug uptake (Spleen [22]): 2.13 % ID/g | Drug uptake (Stomach [23]): 3.89 %ID | Drug uptake (Intestine [24]): 33.66 %ID | Drug uptake (Spleen [25]): 1.63 % ID/g | Drug uptake (Stomach [26]): 3.24 %ID | Drug uptake (Kidney [27]): 2.17 % ID/g | Drug uptake (Intestine [28]): 9.87 %ID | Drug uptake (Kidney [29]): 3.52 % ID/g | Drug uptake (Stomach [30]): 3.11 %ID | Drug uptake (Intestine [31]): 39.05 %ID | Drug uptake (Brain [32]): 7.23 % ID/g | Drug uptake (Lung): 4.14 % ID/g | Drug uptake (Kidney [33]): 3.04 % ID/g | Drug uptake (Stomach [34]): 5.59 %ID
